Experimental data from different studies.
Protocols differ between the studies behind these lines.
FGFR2: Fibroblast growth factor receptor 2 (FGFR2, Homo sapiens, UniProt P21802)
FGFR2 N549H: Fibroblast growth factor receptor 2 (FGFR2, Homo sapiens, UniProt P21802, N549H)

Nc1ncnc2occ(-c3ccc(NC(=O)Nc4cc(C(F)(F)F)ccc4F)cc3)c12  remaining signal (FGFR2; cell-free assay; 20 µM): 0%
Cc1sc(C(=O)NC2COC2)cc1-n1cc(NC(=O)Nc2c(F)cccc2Cl)cn1  remaining activity (FGFR2; enzyme activity, inhibitor; 10 µM): 105%
CN(C)CC#Cc1ccc(OCCCc2sc(N3CCc4cccc(C(=O)Nc5nc6ccccc6s5)c4C3)nc2C(=O)O)c(F)c1  remaining binding (FGFR2; cell-free assay, competition with immobilised ligand; 1 µM): 98%
Cc1ccc(NC(=O)c2ccc(C)c(C(F)(F)F)c2)cc1C#Cc1nn(C2CCC(O)CC2)c2ncnc(N)c12 (centres unmarked)  remaining signal (FGFR2 N549H; cell-free assay; 10 µM): -1%
CCN(CC)CCNC(=O)c1c(C)[nH]c(/C=C2\C(=O)Nc3ccc(F)cc32)c1C  inhibition (FGFR2; enzyme activity, inhibitor; 10 µM): 94%
CC(C)(C)c1nc2c(s1)c1nc(N)ncc1c1ccc(NS(=O)(=O)c3c(F)cccc3F)c(F)c12  remaining activity (FGFR2; enzyme activity, inhibitor, radiometric; 1 µM): 91%
CN([C@@H]1CCc2c(CC(=O)O)c3ccccc3n2C1)S(=O)(=O)c1ccc(F)cc1  remaining binding (FGFR2; cell-free assay, competition with immobilised ligand; 1 µM): 80%
COc1ccc(COc2ccc(Cc3cnc(N)nc3N)cc2OC)cc1  remaining signal (FGFR2; cell-free assay; 0.5 µM): 102%
CNc1cccc2cc(C(=O)Nc3ccc(C(=O)O)cc3)c(=O)[nH]c12  inhibition (FGFR2; enzyme activity, inhibitor; 10 µM): -1%
O=C(Nc1cccnn1)N1CCC(=Cc2cccc(Oc3ccc(C(F)(F)F)cn3)c2)CC1  remaining binding (FGFR2; cell-free assay, competition with immobilised ligand; 1 µM): 96%
Nc1nc(Nc2ccc(S(N)(=O)=O)cc2)nn1C(=O)c1c(F)cccc1F  remaining signal (FGFR2; cell-free assay; 0.5 µM): 79.7%
Cc1cc(NC(=O)c2cccc3cc(-c4cccc5[nH]nc(N)c45)ccc23)ccc1F  activity vs control (FGFR2 N549H; enzyme activity, inhibitor; 0.1 µM): 33%
CNC(=O)c1cc(Oc2ccc(NC(=O)Nc3ccc(Cl)c(C(F)(F)F)c3)cc2)ccn1  inhibition (FGFR2; enzyme activity, inhibitor; 10 µM): 98%
N#CCCc1ccc2c(c1)-c1[nH]c3ccc([N+](=O)[O-])cc3c1CC(=O)N2  remaining signal (FGFR2; cell-free assay; 0.5 µM): 93.2%
Cc1ccc(Nc2nccc(N(C)c3ccc4c(C)n(C)nc4c3)n2)cc1S(N)(=O)=O  inhibition (FGFR2; enzyme activity, inhibitor; 0.3 µM): 92%
CC/C(=N\NC(=O)NCc1cccc(O)c1)c1ccc(O)c(C)c1O  inhibition (Fibroblast growth factor receptor 2 (FGFR2, Homo sapiens, UniProt P21802, V564I); enzyme activity, inhibitor; 0.1 µM): -2.7%
O=c1nc(-c2ccccn2)sc2ccccc12  remaining binding (FGFR2; cell-free assay, competition with immobilised ligand; 1 µM): 100%
Cc1cnc(NC2CCOCC2)nc1-n1cnc(C(=O)NC(CN)c2cc(F)cc(Cl)c2)c1 (centres unmarked)  remaining activity (FGFR2; enzyme activity, inhibitor, radiometric; 1 µM): 100%
COc1cc2c(N3CCN(C(=O)Nc4ccc(OC(C)C)cc4)CC3)ncnc2cc1OCCCN1CCCCC1  remaining signal (FGFR2; cell-free assay; 0.5 µM): 99.8%
Cc1ccc(C(=O)NCc2ccsc2)cc1C#Cc1cn(C(C)C)c2ncnc(N)c12  activity vs control (FGFR2; enzyme activity, inhibitor; 1 µM): 55%
O=C(NCCCC1CCCCC1)c1ccc(CNC(=O)c2cnn(-c3ccccc3)c2C(F)(F)F)cc1  remaining binding (FGFR2; cell-free assay, competition with immobilised ligand; 0.1 µM): 100%
CN(C)C1CCN(CC#Cc2nn(C3CCCC3)c3nc(NCc4ccccc4)ncc23)C1 (centres unmarked)  inhibition (FGFR2; enzyme activity, inhibitor, FRET; 1 µM): 8%
COc1cc(-c2cn(C3CCc4c(F)cccc4N(CC(F)(F)F)C3=O)nn2)ccc1-n1cnc(C)c1 (centres unmarked)  remaining binding (FGFR2; cell-free assay, competition with immobilised ligand; 1 µM): 100%
COc1cc(Cl)c(C(=O)N[C@@H](CN[C@H]2CC[C@@H](N)CC2)Cc2ccc(C#N)cc2)cc1-c1ccc(CN[C@H](C)c2ccc(C)cc2)o1  remaining activity (FGFR2; enzyme activity, inhibitor; 1 µM): 102%
CCCOc1ccc(OC)c(F)c1C(=O)c1ccc(C(=O)N[C@@H]2CNC[C@H]2NC(=O)c2ccc3[nH]ncc3c2)cc1  remaining activity (FGFR2 N549H; enzyme activity, inhibitor; 10 µM): 69%
C[C@@]1(Cc2ccc(C#N)cc2)C(=O)N(c2cc(Cl)cc(Cl)c2)c2ncc(C(=O)NC3(c4nc(C5CCC5)no4)CC3)n21  remaining binding (FGFR2; cell-free assay, competition with immobilised ligand; 1 µM): 100%
